# Reference: ChEMBL document CHEMBL4190287, “Identification of Antiangiogenic Potential and Cellular Mechanisms of Napyradiomycin A1 Isolated from the Marine-Derived Streptomyces sp. YP127” (J Nat Prod, 2017)
# Active and inactive are the calls of the source. The calls are words filed in the database; no cut-off is given here.
# Columns and labels:
# HUVEC [1] = experiment: Antiinvasive activity in HUVEC assessed as inhibition of VEGF-induced cell invasion at 20 uM measured every 3 hrs for 24 hrs relative to control; type: functional, Homo sapiens; set-up: scale not given: the % may be the effect or the level left
# Summary of the method: (§1)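 Wound made in HUVEC monolayer (1 × 10^5 cells/well, grown overnight) with pin wounding device, washed with PBS; growth-factor-reduced basement membrane matrix overlaid on wound, compound-containing medium added. Tip cells at invasive front counted after 24 and 48 h of treatment versus control, live-cell imaging.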
# HUVEC [2] = experiment: Antimigratory activity against VEGF-stimulated HUVEC at 20 uM after 24 hrs by scratch wound-healing assay; type: functional, cell-based; conditions: Homo sapiens
# Summary of the method: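 HUVECs plated at 1 × 10^5 cells/well, grown overnight, wounded with pin device, washed twice with PBS; medium with 10 ng/mL VEGF plus compound or DMSO added. Live-cell images every 3 h for 24 h; wound confluence (cell density in wound area, %) computed by imaging algorithm.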
# HUVEC [3] = experiment: Downregulation of VE-cadherin mRNA level in HUVEC at 20 uM after 48 hrs by qRT-PCR method relative to control; type: functional, Homo sapiens
# HUVEC [4] = experiment: Antiangiogenic activity in HUVEC assessed as inhibition of VEGF-induced tube formation after 24 hrs by calcein-AM dye based fluorescence assay; type: functional, cell-based; conditions: Homo sapiens
# Summary of the method: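 HUVECs (passage 6–8) seeded at 6 × 10^4 cells on growth-factor-reduced Matrigel, incubated 24 h with compound at various concentrations plus 10 ng/mL recombinant human VEGF; stained 2 μg/mL Calcein AM 20 min, 37 °C, imaged. Tubes with three branch points counted; three independent experiments, mean tube numbers; IC50 from concentration–response.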
# [5] = Antiproliferative activity against human BJ6 cells at 0.2 to 20 uM after 72 hrs by IncuCyte live imaging
# HUVEC [6] = experiment: Downregulation of VE-cadherin mRNA level in HUVEC at 20 uM after 24 hrs by qRT-PCR method relative to control; type: functional, Homo sapiens
# Summary of the method: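 Total RNA from compound- or DMSO-treated HUVECs (24 h) extracted, cDNA made, VE-cadherin mRNA quantified by real-time PCR relative to control.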
# HUVEC [7] = experiment: Antiproliferative activity against HUVEC assessed as inhibition of Ki67 expression at 20 uM after 24 hrs by immunofluorescent microscopic analysis; type: functional, cell-based; conditions: Homo sapiens
# Summary of the method: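 HUVECs seeded 4 × 10^4 per well on gelatin, treated 24 h; fixed 4% paraformaldehyde 10 min, permeabilized 0.1% Triton X-100 10 min, blocked 10% normal horse serum 1 h RT, anti-Ki-67 1 h, Cy3 secondary, DAPI nuclear stain; fluorescence microscopy.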
# HUVEC [8] = experiment: Downregulation of PECAM1 mRNA level in HUVEC at 20 uM after 48 hrs by qRT-PCR method relative to control; type: functional, Homo sapiens
# HUVEC [9] = experiment: Downregulation of PECAM1 expression in HUVEC at 20 uM after 24 to 48 hrs by Western blot method; type: functional, cell-based; conditions: Homo sapiens
# HUVEC [10] = experiment: Downregulation of PECAM1 mRNA level in HUVEC at 20 uM after 24 hrs by qRT-PCR method relative to control; type: functional, Homo sapiens
# HUVEC [11] = experiment: Antiproliferative activity against HUVEC after 72 hrs by Celltiter-Glo luminescent cell viability assay; type: functional; conditions: Homo sapiens
# Summary of the method: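 HUVECs seeded 2.5 × 10^3 per well, treated with compound at different concentrations; confluency imaged every 6 h over 72 h. At 72 h viable cells measured by CellTiter-Glo luminescence; GI50 calculated.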
# HUVEC [12] = experiment: Cytotoxicity against HUVEC assessed as cell death at 20 uM after 24 hrs by YOYO-1 Iodide staining based fluorescence assay; conditions: human
# HUVEC [13] = experiment: Downregulation of VE-cadherin expression in HUVEC at 20 uM by Western blot method; type: functional, cell-based; conditions: Homo sapiens, TDE = time-dependent effect
# Summary of the method: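 HUVEC lysates in RIPA buffer with protease inhibitors, separated on 4–12% SDS gradient gel, transferred to PVDF, probed with anti-VE-cadherin and anti-GAPDH, HRP secondary, ECL detection.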
# HUVEC [14] = experiment: Induction of cellular permeability in HUVEC at 20 uM by Transwell assay; type: functional, cell-based; conditions: Homo sapiens, TDE = time-dependent effect
# Summary of the method: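 HUVECs (5 × 10^5 cells/well) grown 48 h on gelatin-coated Transwell inserts, then exposed to compound a further 48 h; 1 mg/mL FITC-dextran added to upper chamber and fluorescence transferred to lower chamber read on plate reader.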
# HUVEC [15] = experiment: Antiinvasive activity in HUVEC assessed as inhibition of VEGF-induced cell invasion at 20 uM measured every 3 hrs for 48 hrs relative to control; type: functional, Homo sapiens; set-up: scale not given: the % may be the effect or the level left; summary of the method: as §1
compound,measurement,setting,value
CC(C)=CCC/C(C)=C/C[C@@]12OC(C)(C)[C@H](Cl)C[C@]1(Cl)C(=O)c1c(O)cc(O)cc1C2=O,Activity,HUVEC [1],43%
same,Activity,HUVEC [2],Active
same,Activity,HUVEC [3],94%
same,IC50,HUVEC [4],10 µM
same,Activity,[5],Non-Toxic
same,Activity,HUVEC [6],76%
same,inhibition,HUVEC [7],Active
same,Activity,HUVEC [8],70%
same,Activity,HUVEC [9],inactive
same,Activity,HUVEC [10],53%
same,GI50,HUVEC [11],27.6 µM
same,Activity,HUVEC [12],Non-Toxic
same,Activity,HUVEC [13],Tde
same,Activity,HUVEC [14],Tde
same,Activity,HUVEC [15],52%
